Data: ChEMBL document CHEMBL3045671, “Non-imidazole histamine H3 ligands: part V. synthesis and preliminary pharmacological investigation of 1-[2-thiazol-4-yl- and 1-[2-thiazol-5-yl-(2-aminoethyl)]-4-n-propylpiperazine derivatives” (Med Chem Res, 2013)

Biological target: Histamine H3 receptor (Rattus norvegicus, UniProt Q9QYN8)
Experiment: Binding affinity to Rattus norvegicus (rat) H3 receptor
Details: not given

Sequence of Histamine H3 receptor (Rattus norvegicus, UniProt Q9QYN8) (Q9QYN8 whole entry): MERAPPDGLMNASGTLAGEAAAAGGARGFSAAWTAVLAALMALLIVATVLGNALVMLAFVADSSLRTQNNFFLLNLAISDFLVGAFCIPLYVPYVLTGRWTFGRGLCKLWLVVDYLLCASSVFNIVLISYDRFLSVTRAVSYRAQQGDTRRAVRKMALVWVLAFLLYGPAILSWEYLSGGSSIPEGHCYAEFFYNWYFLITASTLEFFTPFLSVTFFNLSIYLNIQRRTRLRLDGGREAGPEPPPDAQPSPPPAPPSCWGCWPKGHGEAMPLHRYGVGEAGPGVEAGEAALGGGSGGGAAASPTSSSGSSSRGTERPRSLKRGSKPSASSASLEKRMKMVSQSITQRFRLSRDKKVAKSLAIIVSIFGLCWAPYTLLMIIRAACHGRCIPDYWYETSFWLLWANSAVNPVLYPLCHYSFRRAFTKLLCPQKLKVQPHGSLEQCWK

Q: How did the Ki turn out when `O=C(c1ccc(OCCCN2CCCCC2)cc1)C1CC1` was run?
A: Its Ki is 4 nM.

Biological target: Histamine H3 receptor (Cavia porcellus, UniProt Q9JI35)
Sequence (Q9JI35 whole entry): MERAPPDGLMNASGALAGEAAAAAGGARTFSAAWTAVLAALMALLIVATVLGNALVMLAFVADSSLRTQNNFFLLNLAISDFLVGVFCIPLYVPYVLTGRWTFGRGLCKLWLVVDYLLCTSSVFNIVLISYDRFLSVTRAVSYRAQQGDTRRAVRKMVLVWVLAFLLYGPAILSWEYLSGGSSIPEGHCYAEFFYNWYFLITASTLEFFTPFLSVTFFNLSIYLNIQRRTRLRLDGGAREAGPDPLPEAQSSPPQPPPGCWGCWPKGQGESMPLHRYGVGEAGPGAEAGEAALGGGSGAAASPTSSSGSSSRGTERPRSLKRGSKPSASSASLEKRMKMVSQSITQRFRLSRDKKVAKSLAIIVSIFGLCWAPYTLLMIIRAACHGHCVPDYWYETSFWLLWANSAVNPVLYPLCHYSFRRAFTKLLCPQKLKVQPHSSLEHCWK
Experiment: Antagonist activity at H3 receptor in Cavia porcellus (guinea pig) jejunum assessed as inhibition of electrically evoked muscle contraction
Details: read-out: pA2 (converted)
Summary of the method: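 Segments under 1.0 g tension, isotonic recording; 1 h equilibration with washes every 10 min. Field-stimulated maximally (15–20 V) at 0.1 Hz, 0.5 ms rectangular pulses. After 30 min stimulation, cumulative (R)-α-methylhistamine curves (half-log steps) run with pyrilamine 1 × 10⁻⁵ mol/L in bath. The curve was repeated 20 min after the test compound was added, with pyrilamine given beforehand.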

Q: How did the Kb turn out when `CCCN1CCN(c2nc(CCN(C)C)cs2)CC1` was run?
A: Its Kb is 174 nM.

Q: How did the Kb turn out when `CCCN1CCN(c2nc(CCN(C)C(=O)c3ccc(Cl)cc3)cs2)CC1` was run?
A: Its Kb is 589 nM.

Q: Which Kb does the source give for `CCCN1CCN(c2nc(CCN(C)CCCCc3ccccc3)cs2)CC1` here?
A: Its Kb is 191 nM.

Q: With `CCCN1CCN(c2ncc(CCN(C)CCc3ccccc3)s2)CC1` as the compound, how does the Kb read?
A: The Kb was 24.5 nM.

Q: For `CCCN1CCN(c2nc(CCN(C)CCCc3ccccc3)cs2)CC1`, which Kb is on record?
A: Its Kb is 245 nM.

Q: How did the Kb turn out when `CCCN1CCN(c2ncc(CCN(C)C(=O)c3ccccc3)s2)CC1` was run?
A: The Kb was 35.5 nM.

Q: How did the Kb turn out when `CCCN1CCN(c2nc(CCN(C)CCCCCc3ccccc3)cs2)CC1` was run?
A: The Kb was 204 nM.

Q: Which Kb does the source give for `CCCN1CCN(c2nc(CCN(C)C(=O)c3ccc([N+](=O)[O-])cc3)cs2)CC1` here?
A: Its Kb is 933 nM.

Q: How did the Kb turn out when `CCCN1CCN(c2ncc(CCN(C)C(=O)c3ccc(Cl)cc3)s2)CC1` was run?
A: The Kb was 18.6 nM.

Q: `CCCN1CCN(c2nc(CCN(C)CCc3ccccc3)cs2)CC1` was tested. Which Kb did it give?
A: The Kb was 155 nM.

Q: For `CCCN1CCN(c2nc(CCN(C)Cc3ccccc3)cs2)CC1`, which Kb is on record?
A: The Kb was 75.9 nM.

Q: `CCCN1CCN(c2ncc(CCN(C)C(=O)c3ccc(C)cc3)s2)CC1` was tested. Which Kb did it give?
A: Its Kb is 24.5 nM.

Q: With `CCCN(C)CCc1csc(N2CCN(CCC)CC2)n1` as the compound, how does the Kb read?
A: Its Kb is 120 nM.

Q: `CCCN1CCN(c2ncc(CCN(C)C(=O)c3ccc([N+](=O)[O-])cc3)s2)CC1` was tested. Which Kb did it give?
A: The Kb was 17.4 nM.

Q: How did the Kb turn out when `CCCN1CCN(c2nc(CCN(C)C(=O)c3ccc(C)cc3)cs2)CC1` was run?
A: Its Kb is 1580 nM.

Q: How did the Kb turn out when `CCCN1CCN(c2nc(CCN(C)C(=O)c3ccccc3)cs2)CC1` was run?
A: The Kb was 2240 nM.
